The text below walks through data of ChEMBL document CHEMBL1123737, “Synthesis, absolute configuration, and antibacterial activity of 6,7-dihydro-5,8-dimethyl-9-fluoro-1-oxo-1H,5H- benzo[ij]quinolizine-2-carboxylic acid” (1987).

Each structure is given as a SMILES string. In brackets after ≈: the same amount, converted by molar mass.

The test system of one assay is Bordetella pertussis. Put plainly: In vitro antibacterial activity against Bordetella pertussis ATCC 10380. Format: functional. A digest of the protocol:
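Agar dilution on Mueller-Hinton agar with drug from 5 mg/mL DMSO stocks, 2-fold diluted through nutrient broth to 12.5–0.006 µg/mL. Inoculum was applied by Steers replicator. MIC was read as the lowest concentration with no visible growth.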

The subject of the next assay is Escherichia coli. Put plainly: In vitro antibacterial activity against Escherichia coli ATCC 15221. Format: functional. Summed up:
(§1)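 Agar dilution MIC. DMSO stocks at 5 mg/mL were serially 2-fold diluted in nutrient broth and mixed into Mueller-Hinton agar, with 5% defibrinated rabbit blood for hemophilic bacteria. Final range was 12.5 to 0.006 µg/mL. Overnight growth was suspended in saline to McFarland 6 (2 × 10^6/mL) and Steers-replicated. Plates were incubated 30 h at 37 °C; MIC was the lowest concentration preventing visible growth.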

A further assay concerns Enterobacter cloacae. Kind of assay: In vitro antibacterial activity against Enterobacter cloacae ATCC 23355. The class given is functional. Summed up: as §1
The next assay has as its system Haemophilus influenzae. Put plainly: In vitro antibacterial activity against Haemophilus influenzae ATCC 9333. The class given is functional. A digest of the protocol: as §1
Another assay relates to Klebsiella pneumoniae. Kind of assay: In vitro antibacterial activity against Klebsiella pneumoniae ATCC 23357. The class given is functional. Summed up: as §1
The subject of a further assay is Proteus mirabilis. Kind of assay: In vitro antibacterial activity against Proteus mirabilis-R 119. The class given is functional. A digest of the protocol:
as §1

Assay [1] is described as follows: In vitro antibacterial activity against Pseudomonas cepacia ATCC 25608. The class given is functional. Conditions: Burkholderia cepacia. Summed up: as §1
The next assay has as its system Pseudomonas aeruginosa. Kind of assay: In vitro antibacterial activity against Pseudomonas aeruginosa ATCC 15422. The class given is functional. A digest of the protocol: as §1
Assay [2] in a line: In vitro antibacterial activity against Salmonella typhi-CDC M4694. Format: functional, salmonella typhosa. A digest of the protocol: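 Agar dilution MIC: compounds dissolved in DMSO (5 mg/mL stock), 2-fold serial dilutions in nutrient broth, mixed into Mueller-Hinton agar; series 12.5 down to 0.006 μg/mL. Overnight culture suspended in saline to McFarland 6 (2 × 10^6/mL), spotted with Steers replicator. Incubated 37 °C for 30 h; MIC = lowest concentration preventing visible growth.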

Assay [3] concerns Staphylococcus epidermidis. Kind of assay: In vitro antibacterial activity against Staphylococcus epidermidis ATCC 12228. The class given is functional. A digest of the protocol: as §1
In a further assay the test system is Serratia marcescens. Put plainly: In vitro antibacterial activity against Serratia marcescens ATCC 8100. Format: functional. Summed up:
as §1

Assay [4] relates to Enterococcus faecalis. Kind of assay: In vitro antibacterial activity against Streptococcus Streptococcus faecalis ATCC 10741. Format: functional. Summed up:
as §1

The test system of a further assay is Streptococcus pyogenes. Kind of assay: In vitro antibacterial activity against Streptococcus pyogenes ATCC 1961-1. Format: functional. Summed up: as §1
The subject of the next assay is Staphylococcus aureus. Kind of assay: In vitro antibacterial activity against Staphylococcus aureus ATCC 6538-P. Format: functional. Summed up: as §1
Assay [5] deals with Enterococcus faecalis. Kind of assay: In vitro antibacterial activity against Streptococcus faecalis ATCC 10741. Format: functional. Summed up:
as §1

For the compound `Cc1c(F)cc2c(=O)c(C(=O)O)cn3c2c1CCC3`, the MIC with Bordetella pertussis was determined as 0.8 µg/mL (≈ 3.06 µM); in the assay with Escherichia coli, 0.8 µg/mL (≈ 3.06 µM); with Enterobacter cloacae, 0.4 µg/mL (≈ 1.53 µM); with Haemophilus influenzae, 0.1 µg/mL (≈ 0.383 µM); against Klebsiella pneumoniae, 0.8 µg/mL (≈ 3.06 µM); against Proteus mirabilis it was 1.6 µg/mL (≈ 6.12 µM). Moreover, the MIC in [1] was 6.2 µg/mL (≈ 23.7 µM); in the assay with Pseudomonas aeruginosa it was 12.5 µg/mL (≈ 47.8 µM); in assay [2], 0.4 µg/mL (≈ 1.53 µM); in [3] it was 1.6 µg/mL (≈ 6.12 µM); with Serratia marcescens it was 0.8 µg/mL (≈ 3.06 µM); against Enterococcus faecalis [4], 12.5 µg/mL (≈ 47.8 µM). The MIC turned out to be 12.5 µg/mL (≈ 47.8 µM) in the assay with Streptococcus pyogenes and 0.8 µg/mL (≈ 3.06 µM) with Staphylococcus aureus.
For `Cc1c(F)cc2c(=O)c(C(=O)O)cn3c2c1CC[C@@H]3C`, the MIC was 0.012 µg/mL (≈ 0.0436 µM) in the assay with Bordetella pertussis; 0.1 µg/mL (≈ 0.363 µM) in the assay with Escherichia coli; 0.1 µg/mL (≈ 0.363 µM) in the assay with Enterobacter cloacae; 0.006 µg/mL (≈ 0.0218 µM) against Haemophilus influenzae; 0.1 µg/mL (≈ 0.363 µM) in the assay with Klebsiella pneumoniae; 0.4 µg/mL (≈ 1.45 µM) against Proteus mirabilis. Moreover, the MIC in [1] was 0.8 µg/mL (≈ 2.91 µM); with Pseudomonas aeruginosa, 3.1 µg/mL (≈ 11.3 µM); in assay [2], 0.05 µg/mL (≈ 0.182 µM); in assay [3] it was 0.05 µg/mL (≈ 0.182 µM); in the assay on Serratia marcescens, 0.2 µg/mL (≈ 0.727 µM); in the assay on Enterococcus faecalis [4], 0.8 µg/mL (≈ 2.91 µM). Besides, the MIC in the assay on Streptococcus pyogenes was 1.6 µg/mL (≈ 5.81 µM); with Staphylococcus aureus, 0.025 µg/mL (≈ 0.0908 µM).
For the compound `Cc1c(F)cc2c(=O)c(C(=O)O)cn3c2c1CC[C@H]3C`, the MIC against Bordetella pertussis amounted to 1.6 µg/mL (≈ 5.81 µM); against Escherichia coli it was 6.2 µg/mL (≈ 22.5 µM); in the assay with Enterobacter cloacae, 3.1 µg/mL (≈ 11.3 µM); against Haemophilus influenzae, 0.4 µg/mL (≈ 1.45 µM); against Klebsiella pneumoniae, 6.2 µg/mL (≈ 22.5 µM); against Proteus mirabilis it was 12.5 µg/mL (≈ 45.4 µM). The MIC worked out at 12.5 µg/mL (≈ 45.4 µM) in [1]; 12.5 µg/mL (≈ 45.4 µM) against Pseudomonas aeruginosa; 3.1 µg/mL (≈ 11.3 µM) in assay [2]; 6.2 µg/mL (≈ 22.5 µM) in [3]; 3.1 µg/mL (≈ 11.3 µM) in the assay with Serratia marcescens; 12.5 µg/mL (≈ 45.4 µM) in the assay on Enterococcus faecalis [4]. Further, the results for the MIC with Streptococcus pyogenes and in the assay with Staphylococcus aureus were 12.5 µg/mL (≈ 45.4 µM) and 3.1 µg/mL (≈ 11.3 µM), respectively.
In the case of `Cc1c(F)cc2c(=O)c(C(=O)O)cn3c2c1CCC3C` (racemic) [IBAFLOXACIN], the MIC stood at 0.025 µg/mL (≈ 0.0908 µM) in the assay on Bordetella pertussis; 0.2 µg/mL (≈ 0.727 µM) against Escherichia coli; 0.2 µg/mL (≈ 0.727 µM) against Enterobacter cloacae; 0.006 µg/mL (≈ 0.0218 µM) with Haemophilus influenzae; 0.2 µg/mL (≈ 0.727 µM) in the assay on Klebsiella pneumoniae; 0.8 µg/mL (≈ 2.91 µM) in the assay on Proteus mirabilis. The MIC in assay [1] stood at 0.8 µg/mL (≈ 2.91 µM); against Pseudomonas aeruginosa it was 6.2 µg/mL (≈ 22.5 µM); in assay [2] it was 0.1 µg/mL (≈ 0.363 µM); in assay [3], 0.1 µg/mL (≈ 0.363 µM); with Serratia marcescens, 0.4 µg/mL (≈ 1.45 µM); against Enterococcus faecalis [5] it was 0.8 µg/mL (≈ 2.91 µM). For the same compound, the values for the MIC against Streptococcus pyogenes and against Staphylococcus aureus were 0.8 µg/mL (≈ 2.91 µM) and 0.05 µg/mL (≈ 0.182 µM), respectively.
